Measurements published in paper PMC3075368 (Journal of molecular and cellular cardiology, 2011).
Read-outs that look alike come from different tables or passages of the source. Bridge positions count the residues as written; N and C are the ends. Ends that are not written are not given here.

Assays:
[1] = test system: heart function in rats after ischemia/reperfusion injury; conditions: rat, in vivo
alpha-B crystalline = molecular target: T1, alpha-B crystalline (Homo sapiens, UniProt P02511); experiment: Surface Plasmon Resonance assay; type: binding; conditions: biotinylated peptide on streptavidin coated chips, Biacore 2000
T1 sequence (P02511 1-175): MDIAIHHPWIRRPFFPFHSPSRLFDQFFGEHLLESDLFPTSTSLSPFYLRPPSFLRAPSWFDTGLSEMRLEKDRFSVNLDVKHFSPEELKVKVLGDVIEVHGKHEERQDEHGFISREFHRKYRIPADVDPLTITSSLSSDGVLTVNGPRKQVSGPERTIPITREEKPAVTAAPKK

[2] = test system: heart function in rats after ischemia/reperfusion injury
ischemic left ventricle = experiment: Western analysis of post-ischemic cardiac tissue with anti-mCherry antibody; type: in vivo, mouse; conditions: versus negative controls
Summary of the method: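 Mice had 15 min ischemia then 5 min reperfusion. Recombinant Sumo-mCherry–test peptide (Ni-NTA plus size-exclusion purified; 10 mg/mL PBS stock) was given 1 mg i.v. Controls were unconjugated Sumo-mCherry, linear or scrambled peptide fusions, and PBS. After 5 min circulation, ischemic LV, non-ischemic LV and RV were snap frozen, RIPA-homogenized, sonicated and centrifuged, then blotted with rabbit anti-RFP. Three blinded sets, 5 mice each.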

[3] = echocardiography, 24 hours after administration, n=4, mean ± SEM
[4] = hemodynamic measurement, 24 hours after administration, n=4, mean ± SEM

“CSKTALSMC (disulfide 1-9 (inferred)) [scrambled peptide]” was tested, and the “% Fractional shortening” value [1] was 43.20±3.22%, the Anterior wall thickness [1] was 2.08±0.08 mm and the Cardiac index [1] was 20.96±4.48 ml/min per 100 g. For the same substance, the Cardiac output [1] was 44530 ± 7633 µL/min, the Ejection fraction [1] was 27.89±3.01% and the End-diastolic dimension [1] was 5.16±0.23 mm. The End-diastolic pressure [1] was 3.08±0.22 mmHg, the End-diastolic volume [1] was 362.72 ± 14.82 µL and the End-systolic dimension [1] was 2.93±0.18 mm. For the same substance, the End-systolic pressure [1] was 120.1±3.48 mmHg, the End-systolic volume [1] was 260.91 ± 10.99 µL and the Heart rate [1] was 430.75±20.59 beats/min. The LVM/BW [1] was 2.94±0.32, the Left ventricle mass [1] was 646 ± 55.48 g and the Posterior wall thickness [1] was 1.83±0.06 mm. For the same substance, the Stroke volume [1] was 101.81 ± 13.74 µL.

In the case of CSTSMLKAC (disulfide 1-9 (inferred)), the “interaction with alpha-B crystalline” value (alpha-B crystalline) is reported as “a significant interaction between CSTSMLKAC and alpha-B crystalline was not demonstrated”, the Body weight ([2]; 24 hours after administration, n=4, mean ± SEM) is reported as 260.25 ± 13.14 g and the “impairment in LV contractile function” value ([2]; 24 hours after systemic administration, versus scrambled peptide and PBS, n=4 each) is reported as “did not induce any significant impairment”. The “% Fractional shortening” value [2, 3] was 54.05±6.72%, the Anterior wall thickness [2, 3] was 2.00±0.04 mm and the End-diastolic dimension [2, 3] was 5.33±0.36 mm. The End-systolic dimension [2, 3] was 2.49±0.51 mm, the Posterior wall thickness [2, 3] was 1.73±0.10 mm and the Cardiac index [2, 4] was 19.87±2.54 ml/min per 100 g. For the same substance, the Cardiac output [2, 4] was 51430 ± 6708 µL/min, the Ejection fraction [2, 4] was 28.44±2.09% and the End-diastolic pressure [2, 4] was 3.96±0.67 mmHg. It also gave an End-diastolic volume [2, 4] of 393.56 ± 25.62 µL, an End-systolic pressure [2, 4] of 119±3.16 mmHg and an End-systolic volume [2, 4] of 280.76 ± 15.91 µL. The Stroke volume [2, 4] was 112.82 ± 13.61 µL.

With Sumo-mCherry-CSTSMLKAC the “homing of the protein to post-ischemic cardiac tissue” value (ischemic left ventricle) was “clear homing”.
